Measurements as given in ChEMBL document CHEMBL5058577, “EUbOPEN Chemogenomics Library 2 (Multiplex)” (2022).

System: HEK-293T
Assay: Multiplex assay against HEK293T
Assay type: toxicity, cell-based
Conditions: human
Method in brief: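 On a CQ1 microscope at 37°C and 5% CO2, live cells were imaged after compound addition. They had been stained at seeding with Hoechst33342, BioTracker Green Microtubule Cytoskeleton Dye, MitoTracker Red and Annexin V Alexa Fluor 680. CellPathfinder machine-learning gating assigned cells to Hoechst high-intensity objects or normal cells, normal cells to healthy, pyknosed or fragmented nuclei, and pyknosed cells to mitotic or apoptotic. Tubulin, mitochondrial-mass and membrane-permeability phenotypes are per cents of healthy-nucleus cells.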

[1] = 12 h, 1 µM, compound concentration 1 uM, replicate 1
[2] = 12 h, 1 µM, compound concentration 1 uM, replicate 2
[3] = 12 h, 10 µM, compound concentration 10 uM, replicate 1
[4] = 12 h, 10 µM, compound concentration 10 uM, replicate 2
[5] = 24 h, 1 µM, compound concentration 1 uM, replicate 1
[6] = 24 h, 1 µM, compound concentration 1 uM, replicate 2
[7] = 24 h, 10 µM, compound concentration 10 uM, replicate 1
[8] = 24 h, 10 µM, compound concentration 10 uM, replicate 2
[9] = 48 h, 1 µM, compound concentration 1 uM, replicate 1
[10] = 48 h, 1 µM, compound concentration 1 uM, replicate 2
[11] = 48 h, 10 µM, compound concentration 10 uM, replicate 1
[12] = 48 h, 10 µM, compound concentration 10 uM, replicate 2

`CCCCCC(O)/C=C/[C@H]1C(=O)CC(O)C1C/C=C\CCCC(=O)O` (stereo not given in full) was tested, and the “Population Apoptotic (%)” value [1] was 29%, the “Population Fragmented Nuclei (%)” value [1] was 8% and the “Population Healthy Nuclei (%)” value [1] was 80%. The “Population Hoechst High Intensity Objects (%)” value [1] was 8%, the “Population Membrane Permeable-Phenotype (%)” value [1] was 0% and the “Population Mitochondria Different-Phenotype (%)” value [1] was 44%. The “Population Mitotic Cells (%)” value [1] was 70%, the “Population Normal (%)” value [1] was 91% and the “Population Pyknosed Nuclei (%)” value [1] was 11%. For the same compound, the “Population Tubulin-Different-Phenotype (%)” value [1] was 23%, the “Total Cell Count” value [1] was 409 and the “Population Apoptotic (%)” value [2] was 39%. For the same compound, the “Population Fragmented Nuclei (%)” value [2] was 7%, the “Population Healthy Nuclei (%)” value [2] was 83% and the “Population Hoechst High Intensity Objects (%)” value [2] was 6%. For the same compound, the “Population Mitochondria Different-Phenotype (%)” value [2] was 56%, the “Population Mitotic Cells (%)” value [2] was 60% and the “Population Normal (%)” value [2] was 93%. The “Population Pyknosed Nuclei (%)” value [2] was 9%, the “Population Tubulin-Different-Phenotype (%)” value [2] was 20% and the “Total Cell Count” value [2] was 383. The “Population Apoptotic (%)” value [3] was 48%, the “Population Fragmented Nuclei (%)” value [3] was 6% and the “Population Healthy Nuclei (%)” value [3] was 79%. The “Population Hoechst High Intensity Objects (%)” value [3] was 9%, the “Population Membrane Permeable-Phenotype (%)” value [3] was 0% and the “Population Mitochondria Different-Phenotype (%)” value [3] was 48%. For the same compound, the “Population Mitotic Cells (%)” value [3] was 51%, the “Population Normal (%)” value [3] was 90% and the “Population Pyknosed Nuclei (%)” value [3] was 14%. For the same compound, the “Population Tubulin-Different-Phenotype (%)” value [3] was 31%, the “Total Cell Count” value [3] was 409 and the “Population Apoptotic (%)” value [4] was 54%. For the same compound, the “Population Healthy Nuclei (%)” value [4] was 77%, the “Population Hoechst High Intensity Objects (%)” value [4] was 7% and the “Population Mitochondria Different-Phenotype (%)” value [4] was 59%. The “Population Mitotic Cells (%)” value [4] was 46%, the “Population Normal (%)” value [4] was 92% and the “Population Pyknosed Nuclei (%)” value [4] was 15%. For the same compound, the “Population Tubulin-Different-Phenotype (%)” value [4] was 25%, the “Total Cell Count” value [4] was 343 and the “Population Apoptotic (%)” value [5] was 40%. The “Population Fragmented Nuclei (%)” value [5] was 8%, the “Population Healthy Nuclei (%)” value [5] was 83% and the “Population Hoechst High Intensity Objects (%)” value [5] was 3%. For the same compound, the “Population Membrane Permeable-Phenotype (%)” value [5] was 1%, the “Population Mitochondria Different-Phenotype (%)” value [5] was 22% and the “Population Mitotic Cells (%)” value [5] was 59%. The “Population Normal (%)” value [5] was 96%, the “Population Pyknosed Nuclei (%)” value [5] was 8% and the “Population Tubulin-Different-Phenotype (%)” value [5] was 11%. For the same compound, the “Total Cell Count” value [5] was 611, the “Population Apoptotic (%)” value [6] was 44% and the “Population Fragmented Nuclei (%)” value [6] was 7%. The “Population Healthy Nuclei (%)” value [6] was 84%, the “Population Hoechst High Intensity Objects (%)” value [6] was 7% and the “Population Membrane Permeable-Phenotype (%)” value [6] was 0%. The “Population Mitochondria Different-Phenotype (%)” value [6] was 41%, the “Population Mitotic Cells (%)” value [6] was 55% and the “Population Normal (%)” value [6] was 92%. The “Population Pyknosed Nuclei (%)” value [6] was 7%, the “Population Tubulin-Different-Phenotype (%)” value [6] was 14% and the “Total Cell Count” value [6] was 492. The “Population Apoptotic (%)” value [7] was 27%, the “Population Fragmented Nuclei (%)” value [7] was 10% and the “Population Healthy Nuclei (%)” value [7] was 75%. For the same compound, the “Population Hoechst High Intensity Objects (%)” value [7] was 4%, the “Population Membrane Permeable-Phenotype (%)” value [7] was 0% and the “Population Mitochondria Different-Phenotype (%)” value [7] was 29%. The “Population Mitotic Cells (%)” value [7] was 72%, the “Population Normal (%)” value [7] was 95% and the “Population Pyknosed Nuclei (%)” value [7] was 13%. For the same compound, the “Population Tubulin-Different-Phenotype (%)” value [7] was 16%, the “Total Cell Count” value [7] was 523 and the “Population Apoptotic (%)” value [8] was 44%. For the same compound, the “Population Fragmented Nuclei (%)” value [8] was 9%, the “Population Healthy Nuclei (%)” value [8] was 77% and the “Population Hoechst High Intensity Objects (%)” value [8] was 9%. The “Population Mitochondria Different-Phenotype (%)” value [8] was 50%, the “Population Mitotic Cells (%)” value [8] was 55% and the “Population Normal (%)” value [8] was 90%. The “Population Tubulin-Different-Phenotype (%)” value [8] was 21%, the “Total Cell Count” value [8] was 388 and the “Population Apoptotic (%)” value [9] was 29%. The “Population Fragmented Nuclei (%)” value [9] was 12%, the “Population Healthy Nuclei (%)” value [9] was 79% and the “Population Hoechst High Intensity Objects (%)” value [9] was 1%. The “Population Membrane Permeable-Phenotype (%)” value [9] was 1%, the “Population Mitochondria Different-Phenotype (%)” value [9] was 20% and the “Population Mitotic Cells (%)” value [9] was 70%. For the same compound, the “Population Normal (%)” value [9] was 98%, the “Population Pyknosed Nuclei (%)” value [9] was 7% and the “Population Tubulin-Different-Phenotype (%)” value [9] was 8%. For the same compound, the “Total Cell Count” value [9] was 864, the “Population Apoptotic (%)” value [10] was 30% and the “Population Fragmented Nuclei (%)” value [10] was 13%. For the same compound, the “Population Healthy Nuclei (%)” value [10] was 81%, the “Population Hoechst High Intensity Objects (%)” value [10] was 3% and the “Population Membrane Permeable-Phenotype (%)” value [10] was 2%. For the same compound, the “Population Mitochondria Different-Phenotype (%)” value [10] was 19%, the “Population Mitotic Cells (%)” value [10] was 69% and the “Population Normal (%)” value [10] was 96%. The “Population Pyknosed Nuclei (%)” value [10] was 5%, the “Population Tubulin-Different-Phenotype (%)” value [10] was 7% and the “Total Cell Count” value [10] was 775. For the same compound, the “Population Apoptotic (%)” value [11] was 22%, the “Population Fragmented Nuclei (%)” value [11] was 12% and the “Population Healthy Nuclei (%)” value [11] was 79%. The “Population Hoechst High Intensity Objects (%)” value [11] was 1%, the “Population Membrane Permeable-Phenotype (%)” value [11] was 0% and the “Population Mitochondria Different-Phenotype (%)” value [11] was 17%. The “Population Mitotic Cells (%)” value [11] was 77%, the “Population Normal (%)” value [11] was 98% and the “Population Pyknosed Nuclei (%)” value [11] was 8%. For the same compound, the “Population Tubulin-Different-Phenotype (%)” value [11] was 7%, the “Total Cell Count” value [11] was 815 and the “Population Apoptotic (%)” value [12] was 51%. For the same compound, the “Population Fragmented Nuclei (%)” value [12] was 10%, the “Population Healthy Nuclei (%)” value [12] was 80% and the “Population Hoechst High Intensity Objects (%)” value [12] was 3%. The “Population Mitochondria Different-Phenotype (%)” value [12] was 26%, the “Population Mitotic Cells (%)” value [12] was 48% and the “Population Normal (%)” value [12] was 96%. The “Population Tubulin-Different-Phenotype (%)” value [12] was 8% and the “Total Cell Count” value [12] was 544.
